A short description of experiment [1]: Antiproliferative activity against human EBC1 cells after 72 hrs by sulforhodamine B assay. The note with it: EBC-1, 72 h. For orientation: In SRB staining, fixed cells bind dye roughly in proportion to their protein.
For experiment [2], the target named is Hepatocyte growth factor receptor (Homo sapiens, UniProt P08581). Put plainly: Inhibition of recombinant c-Met (unknown origin) using poly (Glu,Tyr)4:1 substrate incubated for 60 mins by ELISA method. On the technique in general: An ELISA detects its analyte on a solid surface through an enzyme-linked reagent.
The target in experiment [3] is Platelet-derived growth factor receptor alpha (Homo sapiens) (UniProt P16234). The experiment can be described thus: Inhibition of PDGFRalpha (unknown origin) at 1 uM by ELISA method. An outline of the steps: (§1)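 Kinase profiling by ELISA kinase assay across a panel of tyrosine kinases, each tested at a single 1.0 µM compound concentration. Read-out is percent inhibition rate.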

The target of experiment [4] is Vascular endothelial growth factor receptor 1 (Homo sapiens) (UniProt P17948). Put plainly: Inhibition of FLT1 (unknown origin) at 1 uM by ELISA method. An outline of the steps:
as §1

The target in experiment [5] is Insulin-like growth factor 1 receptor (Homo sapiens) (UniProt P08069). Put plainly: Inhibition of IGF1R (unknown origin) at 1 uM by ELISA method. The gist of the method:
as §1

Experiment [6] concerns the target Tyrosine-protein kinase receptor UFO (Homo sapiens) (UniProt P30530). The experiment can be described thus: Inhibition of AXL (unknown origin) at 0.1 uM by ELISA method.
Experiment [7] concerns the target Macrophage-stimulating protein receptor (Homo sapiens) (UniProt Q04912). Put plainly: Inhibition of RON (unknown origin) at 0.1 uM by ELISA method.
Experiment [8] addresses Receptor tyrosine-protein kinase erbB-4 (Homo sapiens) (UniProt Q15303). Put plainly: Inhibition of ErbB4 (unknown origin) at 1 uM by ELISA method. The gist of the method:
as §1

For experiment [9], the target named is Platelet-derived growth factor receptor beta (Homo sapiens) (UniProt P09619). Put plainly: Inhibition of PDGFRbeta (unknown origin) at 1 uM by ELISA method. The gist of the method: as §1
The target in experiment [10] is Fibroblast growth factor receptor 2 (Homo sapiens) (UniProt P21802). Put plainly: Inhibition of FGFR2 (unknown origin) at 1 uM by ELISA method. An outline of the steps:
as §1

The target in experiment [11] is ALK tyrosine kinase receptor (Homo sapiens) (UniProt Q9UM73). Put plainly: Inhibition of ALK (unknown origin) at 1 uM by ELISA method. An outline of the steps: as §1
The target of experiment [12] is Tyrosine-protein kinase ABL1 (Homo sapiens) (UniProt P00519). The note with it: at 1 µM.
Experiment [13] concerns the target Fibroblast growth factor receptor 1 (Homo sapiens) (UniProt P11362). The experiment can be described thus: Inhibition of FGFR1 (unknown origin) at 1 uM by ELISA method. The gist of the method: as §1
For experiment [14], the target named is Tyrosine-protein kinase receptor UFO (Homo sapiens) (UniProt P30530). The experiment can be described thus: Inhibition of AXL (unknown origin) at 1 uM by ELISA method. An outline of the steps:
as §1

In experiment [15] the target is Proto-oncogene tyrosine-protein kinase Src (Homo sapiens) (UniProt P12931). The note with it: at 1 µM.
The target in experiment [16] is Vascular endothelial growth factor receptor 2 (Homo sapiens) (UniProt P35968). The note with it: at 1 µM.
In experiment [17] the target is Macrophage-stimulating protein receptor (Homo sapiens) (UniProt Q04912). Put plainly: Inhibition of RON (unknown origin) at 1 uM by ELISA method. An outline of the steps:
as §1

Experiment [18] concerns the target Fibroblast growth factor receptor 1 (Homo sapiens) (UniProt P11362). The note with it: 10 nM.

A word on the IC50: it is the concentration needed to halve the response being measured. As to `O=C(Nc1ccc(F)cc1)C1(C(=O)Nc2ccc(Oc3ccnc4c3nc3n4CCCC3)c(F)c2)CC1`, the IC50 in experiment [1] was greater than 10 µM; in [2], 260 nM.

On to `Nc1c(Oc2ccc(NC(=O)C3(C(=O)Nc4ccc(F)cc4)CC3)cc2F)ccnc1NC(=O)CCl`, for which, in [1], the IC50 was less than 10 µM.

What is called inhibition is the percentage by which the read-out fell short of the control. A lower inhibition goes with a response near the control. Consider `CCN(CC)CCNC(=O)c1c(C)[nH]c(/C=C2\C(=O)Nc3ccc(F)cc32)c1C`, for which the inhibition in experiment [3] turned out to be 68.4%; in [4], 66.6%.

On to `CN1CCC(Cn2c(=O)[nH]c3c4ncccc4c(Oc4ccc(NC(=O)c5cccn(-c6ccc(F)cc6)c5=O)cc4F)nc32)CC1`, for which half-maximal inhibition in [1] (IC50) was put at 19.8 µM.

On to `O=C(Nc1ccc(Oc2nc3c([nH]c(=O)n3Cc3ccc(O)cc3)c3ncccc23)c(F)c1)c1cccn(-c2ccc(F)cc2)c1=O`, for which the IC50 in experiment [1] is greater than 50 µM.

Take `O=C(Nc1ccc(Oc2nc3c([nH]c(=O)n3CCN3CCNCC3)c3ncccc23)c(F)c1)c1cccn(-c2ccc(F)cc2)c1=O`: the IC50 in experiment [1] is greater than 50 µM.

In turn, `Nc1nccc(Oc2ccc(NC(=O)C3(C(=O)Nc4ccc(F)cc4)CC3)cc2F)c1NCC(=O)O` gave an IC50 in experiment [1] of less than 10 µM.

`Nc1ncnc2c1c(-c1cccc(OCc3ccccc3)c1)cn2C1CC(CN2CCC2)C1` (stereo not drawn) yielded an inhibition in experiment [5] of 56.6%.

With `COc1cc2nccc(Oc3ccc(NC(=O)C4(C(=O)Nc5ccc(F)cc5)CC4)cc3)c2cc1OC`, the inhibition in experiment [6] and in experiment [7] was 100% throughout.

Take `O=C(Nc1ccc(F)cc1)C1(C(=O)Nc2ccc(Oc3ccnc4[nH]c(=O)[nH]c34)c(F)c2)CC1`: the inhibition in experiment [8] is 24.3%; in experiment [3], 22.6%; in [9], 0%; in [5], 33.6%; in experiment [10] it was 37.2%; in experiment [11] it was 2.5%. For the same molecule, the inhibition stood at 0% in experiment [12]; 7.4% in experiment [13]; 41.6% in [14]; 0% in [15]; 0% in [16]; 13.3% in experiment [4]. For the same molecule, the inhibition in [17] came out at 43.2%. Also, the IC50 in [1] was found to be 0.24 µM; in [2], 209 nM.

With `COc1cc(CCc2cc(NC(=O)c3ccc(N4C[C@@H](C)N[C@@H](C)C4)cc3)n[nH]2)cc(OC)c1`, the inhibition in [18] was 95.1%.

(Values after ChEMBL document CHEMBL3352075, “Discovery of potent 1H-imidazo[4,5-b]pyridine-based c-Met kinase inhibitors via mechanism-directed structural optimization” (Bioorg Med Chem Lett, 2015).)
